An excerpt weighted towards active compounds, which were near 1.5% of everything screened.
APJ ag – agonists of human APJ apelin receptor. CHO-K1 APJ PathHunter beta-arrestin, luminescence; 0% DMSO wells, 100% apelin. P35414. 0.11% of 330,000 active. activation, % at 20 µM;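 active means activation more than six SD over the plate average, tested at 20 µM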;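 further: 0% = DMSO alone and 100% = apelin-13 at 10 nM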
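Assay system: CHO-K1 APJ beta-arrestin complementation cell line / Compound: single test compound dose, 20 µM final, 1% DMSO / Times: overnight seeding, 90 min compound at 25 °C, 1 h detection / Technique: beta-gal luminescence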
CXCR6 inh – blocks human CXCR6 beta-arrestin recruitment; 0.36% of 360,000 active; inhibition, % at 20 µM; CHO-K1 PathHunter CXCR6 beta-arrestin, luminescence; in the data active means inhibition above about 34%, passing the limit was not always enough;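 further: antagonist mode with CXCL16 agonist at 10 nM final; 0% = 10 nM CXCL16 with DMSO and 100% = unstimulated wells without agonist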
Target sequence (O00574 whole entry, looked up): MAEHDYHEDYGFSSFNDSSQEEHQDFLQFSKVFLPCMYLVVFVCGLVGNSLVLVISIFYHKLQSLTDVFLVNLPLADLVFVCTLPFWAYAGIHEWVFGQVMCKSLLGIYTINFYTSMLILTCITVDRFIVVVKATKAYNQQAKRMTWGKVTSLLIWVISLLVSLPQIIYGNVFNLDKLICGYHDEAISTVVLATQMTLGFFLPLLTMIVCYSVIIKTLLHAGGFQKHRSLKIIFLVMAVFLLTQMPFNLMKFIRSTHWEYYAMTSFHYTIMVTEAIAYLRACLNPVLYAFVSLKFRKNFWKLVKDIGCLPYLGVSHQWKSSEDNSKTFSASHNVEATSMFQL
EBI2 antag – blocks human EBI2 receptor beta-arrestin signaling. EBI2 beta-arrestin recruitment, luminescence, 7a,25-OHC stimulated. inhibition, % at 5 µM. 0.81% of 360,000 active. AID 651636; in the data active means inhibition above about 38%;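 further: enzyme fragment complementation signal reports receptor beta-arrestin coupling in cells; 0% = agonist plus DMSO wells and 100% = wells without agonist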
CCR6 antagonist – antagonists of human CCR6 receptor. CHO-K1 CCR6 PathHunter beta-arrestin, luminescence, CCL20-stimulated. 0.49% of 340,000 active. inhibition, % at 20 µM;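 active means compounds whose inhibition of the agonist-driven luminescence signal at 20 µM reaches about 50%, limit read from the data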;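 further: cells stimulated with CCL20 at 14 nM final; plate controls were DMSO with CCL20 for no effect and DMSO without agonist for full effect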
APJ antag – blocks the human apelin receptor APJ; CHO-K1 APJ beta-arrestin complementation, luminescence; P35414; AID 2521; inhibition, % at 20 µM; 0.32% of 330,000 active;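 active means inhibition above about 40% at 20 µM, limit read from the data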;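 further: cells challenged with 10 nM apelin-13 agonist together with compound; plate controls were apelin-13 plus DMSO wells for no effect and DMSO wells lacking apelin-13 for full effect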
hiPSC survival – hiPSC single-cell survival enhancement; AID 602274; survival enhancement, % at 20 µM; ATPlite luminescence; 100% = ROCK inhibitor wells, 0% = DMSO; 0.044% of 360,000 active; in the data active means survival enhancement above about 18%;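 further: cells exposed to compounds for 16 hours before the ATP read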
EBI2 antag conf – confirmation of human EBI2 receptor antagonists; EBI2 beta-arrestin luminescence, 7a,25-OHC antagonism; shares compounds with EBI2 antag; 29% of 2,400 active; inhibition, % at 5 µM;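 active means inhibition of at least 50%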
EBI2 ag – counter-screen for EBI2 antagonists: EBI2 agonist activity. shares compounds with EBI2 antag. EBI2-expressing cells, agonist mode, luminescence, 60 min; 0% vehicle, 100% 7α,25-dihydroxycholesterol control. activation, % at 5 µM. 2,400 tested, under 10 active. AID 652000;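 active means activation of at least 50%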
bGal counter – inhibits E. coli beta-galactosidase, counter-screen for EBI2 antagonists; shares compounds with EBI2 antag; purified beta-galactosidase, luminescent Galacton Star, 15 min; inhibition, % at 5 µM; 1% of 2,400 active;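 active means replicate-average signal at least 3 plate SD below neutral wells, shown as high inhibition, flagging enzyme-inhibiting false positives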;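 further: 0% = DMSO wells with enzyme and 100% = wells lacking enzyme; higher means stronger loss of beta-gal luminescence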
The depositor's hits bear a star.

How did CCc1ccc(-c2n[nH]nc2C2=CC(=O)C[C@H](c3ccc(F)cc3)C2)cc1 do in these assays?
CXCR6 inh: -1; EBI2 antag: 54*; hiPSC survival: -1; EBI2 antag conf: 14; EBI2 ag: -2; bGal counter: -7

Results for CCc1nc2ccc(C(=O)NCCN(C)C)cn2c1N(CC)CCOC ?
CXCR6 inh: -4; EBI2 antag: -11; hiPSC survival: 0

Results for O=C(/C=C/c1ccccc1)N1CCN(c2ccc([N+](=O)[O-])c(N3CCOCC3)c2)CC1 ?
APJ ag: 4; CXCR6 inh: -4; EBI2 antag: 78*; CCR6 antagonist: 15; APJ antag: 18; hiPSC survival: 1; EBI2 antag conf: 58*; EBI2 ag: -2; bGal counter: -7

How did COc1ccc(CCNC(=O)COc2cccc(-n3cnnn3)c2)cc1 do in these assays?
APJ ag: -1; CXCR6 inh: -3; EBI2 antag: 3; CCR6 antagonist: 7; APJ antag: 24; hiPSC survival: 0

What do the screens show for `CN(C)C(=O)CCc1ccc2c3c([nH]c2c1)[C@]1(CCc2ccccc2)[C@@H](C(=O)N2CCCCC2)C[C@H](CC(=O)NCc2cccc(C(F)(F)F)c2)C(=O)N1CC3`?
CXCR6 inh: 9; EBI2 antag: 42*; CCR6 antagonist: 14; hiPSC survival: 0; EBI2 antag conf: 33; EBI2 ag: -1; bGal counter: -23

Results for COC(=O)C1(Cc2cc(-c3ccccc3)no2)CCN(C(=O)OC(C)(C)C)CC1 ?
APJ ag: -4; CXCR6 inh: 1; EBI2 antag: -11; CCR6 antagonist: 9; APJ antag: 7; hiPSC survival: -1

How did N#Cc1ccc(OCC(O)CN2CCN(c3ncc(C(F)(F)F)cc3Cl)CC2)cc1 (stereo not drawn) do in these assays?
APJ ag: -4; CXCR6 inh: -12; EBI2 antag: 48*; CCR6 antagonist: 12; APJ antag: -8; hiPSC survival: 0; EBI2 antag conf: 32; EBI2 ag: -1; bGal counter: -16

Results for COC(=O)c1cccc(NC(=O)c2cc3ccccc3o2)c1 ?
APJ ag: -4; CXCR6 inh: 1; EBI2 antag: 44*; CCR6 antagonist: 19; APJ antag: 11; hiPSC survival: -1; EBI2 antag conf: 32; EBI2 ag: -1; bGal counter: -2

What do the screens show for `CNC(=O)c1c(NC(=O)c2ccc(N3C(=O)CCC3=O)cc2)sc2c1CCC(C)C2` (stereo not drawn)?
APJ ag: 1; CXCR6 inh: 4; EBI2 antag: 1; CCR6 antagonist: 9; APJ antag: 0; hiPSC survival: 0

What do the screens show for `CCCc1nc(SCC(=O)NNC(=O)c2ccc(OC)cc2)c2ccccc2n1`?
APJ ag: 0; CXCR6 inh: -2; EBI2 antag: 77*; CCR6 antagonist: 8; APJ antag: -5; hiPSC survival: -4; EBI2 antag conf: 45; EBI2 ag: 0; bGal counter: -14

What do the screens show for `CCc1ccc(OCC(=O)N2CCN(c3ccccc3F)CC2)cc1`?
APJ ag: 1; CXCR6 inh: 4; EBI2 antag: 65*; CCR6 antagonist: 11; APJ antag: -9; hiPSC survival: 1; EBI2 antag conf: 75*; EBI2 ag: 0; bGal counter: 3

How did CC(C)Cn1c(SC(C)C(=O)NC2CC2)nnc1-c1ccccc1F (stereo not drawn) do in these assays?
APJ ag: -3; CXCR6 inh: 3; EBI2 antag: 2; CCR6 antagonist: 18; APJ antag: 10; hiPSC survival: -2

How did COc1cc(NC(=O)C2CSC3(C)CCC(=O)N23)c(OC)cc1Cl (stereo not drawn) do in these assays?
APJ ag: -8; CXCR6 inh: 4; EBI2 antag: -6; CCR6 antagonist: 7; APJ antag: 10; hiPSC survival: 0

How did CCn1c(SCC(=O)NNC(=O)c2ccc(C)cc2)nnc1-c1ccco1 do in these assays?
APJ ag: 0; CXCR6 inh: 5; EBI2 antag: 80*; CCR6 antagonist: 11; APJ antag: -6; hiPSC survival: -1; EBI2 antag conf: 50; EBI2 ag: -1; bGal counter: -18

What do the screens show for `Cc1ccc(CNC(=O)c2ccc(N3CCC4(CC3)CC(c3ccccc3)=NO4)c(N)c2)cc1`?
APJ ag: 8; CXCR6 inh: -3; EBI2 antag: 45*; CCR6 antagonist: -1; APJ antag: 14; hiPSC survival: 1; EBI2 antag conf: 19; EBI2 ag: -1; bGal counter: -13

Results for O=C(Cc1ccc(NC(=O)C2CCN(C(=O)C3CCCCC3)CC2)cc1)Nc1ccc(C(=O)N2CCOCC2)cc1 ?
CXCR6 inh: 5; EBI2 antag: -6; CCR6 antagonist: 6; hiPSC survival: 3

How did c1ccc(Cn2cc(CNc3ccccc3)nn2)cc1 do in these assays?
APJ ag: 0; CXCR6 inh: 5; EBI2 antag: 49*; CCR6 antagonist: 2; APJ antag: 0; hiPSC survival: -2; EBI2 antag conf: 41; EBI2 ag: 0; bGal counter: -9

What do the screens show for `CCCNC(=O)N1C[C@H](O)COC[C@@H]2O[C@@H](CC(=O)NCCCN3CCOCC3)CC[C@H]21`?
EBI2 antag: 0

What do the screens show for `O=[N+]([O-])c1ccc(NC(=S)NCCc2ccccc2)cc1`?
APJ ag: -3; CXCR6 inh: 8; EBI2 antag: 11; CCR6 antagonist: 23; APJ antag: 18; hiPSC survival: -1

Results for COc1ccc(OCc2nc3c4c(ncn3n2)-c2ccccc2CC42CCCC2)cc1 ?
APJ ag: -2; CXCR6 inh: -2; EBI2 antag: 55*; CCR6 antagonist: 18; APJ antag: -21; hiPSC survival: 3; EBI2 antag conf: 19; EBI2 ag: 3; bGal counter: 6

How did CCOc1ccc(S(=O)(=O)N2CCN(CCNS(=O)(=O)c3ccc(C)cc3)CC2)cc1 do in these assays?
APJ ag: -5; CXCR6 inh: 5; EBI2 antag: -3; CCR6 antagonist: 7; APJ antag: -18; hiPSC survival: 0

How did CC(C)C[C@H]1COc2cccc(N(C)CCO)c2S(=O)(=O)N1 do in these assays?
CXCR6 inh: -5; EBI2 antag: -8; hiPSC survival: 1
